Assay outcomes from PubChem BioAssay.
Lipid droplet: modulators of hepatic lipid droplet formation; inhibition, % at 6.5 µM; AML12 mouse hepatocytes, oleate lipid droplets, BODIPY imaging; 0.4% of 240,000 active; AID 1656;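 active = lipid droplet intensity inhibited by at least 50%, with more than 500 cells counted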
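Test system: AML12 hepatocytes (mouse); reagent: oleate loading, 100 µM; dosing: one dose, 6.5 µM compound; incubation: overnight exposure; signal: fluorescence imaging, 20x objective, two fields per well; read-out basis: % inhibition of corrected integrated BODIPY droplet signal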
procasp7 counter: activates human procaspase-7, counter-screen for procaspase-3 activators. P55210. recombinant procaspase-7, Ac-DEVD-pNA absorbance 405 nm; D23A/D198A/D206A triple mutant, cannot self-cleave; scale: DMSO 0, 5 µM enzyme 100. activation, % at 8.5 µM. 0.093% of 330,000 active. AID 463210;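 active = percent activation above the screen-wide mean plus 3 SD, cut at about 25% in these data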
Target sequence (P55210 whole entry D23A/D198A/D206A): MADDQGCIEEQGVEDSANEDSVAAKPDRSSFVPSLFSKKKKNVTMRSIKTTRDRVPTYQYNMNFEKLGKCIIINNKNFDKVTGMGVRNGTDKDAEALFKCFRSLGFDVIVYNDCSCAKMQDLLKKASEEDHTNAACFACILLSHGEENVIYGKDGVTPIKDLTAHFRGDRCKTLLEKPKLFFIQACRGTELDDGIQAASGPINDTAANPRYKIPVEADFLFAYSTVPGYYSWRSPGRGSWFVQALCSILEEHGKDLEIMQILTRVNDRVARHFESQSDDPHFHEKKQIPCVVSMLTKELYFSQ
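buffer or medium = Zinc-free HEPES/NaCl buffer, pH 7.4 | material = Procaspase-7 triple mutant (PC-7 D3A) | input = 2 µM procaspase-7 mutant as dispensed | signal = Epi-absorbance of released pNA at 405 nm, two timepoints | timing = 1 h preincubation, 2 h reaction | replicates = singlicate compound testing | evaluation = % activation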
GRK2 aptamer HTS: inhibitors of human GRK2 displacing RNA aptamer; P25098; bead flow cytometry, FAM-aptamer displacement from GRK2; inhibition of aptamer binding, % at 10 µM; 0.59% of 330,000 active;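 active = inhibition of aptamer binding above 40%, roughly 3 SD of noise, on plates passing a quality check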;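 note: median bead fluorescence of bound FAM aptamer so fluorescent compounds give negative values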
JMJD2C inh: inhibitors of human GASC-1 (JMJD2C) demethylase. Q9H3R0. GST-JMJD2C(1-420) H3K9me3 demethylation, DELFIA europium. inhibition, % at 2.35 µM. 0.069% of 330,000 active. AID 2099;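 active = more than half of a compound's replicate wells show inhibition beyond 50%, single wells judged on their own value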;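 note: signal counts dimethyl H3K9 product captured on neutravidin plate; 0% = median of DMSO wells and 100% = 0.3 times that DMSO median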
VLA-4 inh: inhibition in a human VLA-4 binding assay; VLA-4 expressing cells, ligand binding flow cytometry; P13612; inhibition, % (about 7 µM as worked out from the volumes in the protocol); 0.2% of 330,000 active; AID 2557; in the data active = inhibition above about 50%
proCasp3 act: procaspase-3 (human) activation; P42574; recombinant procaspase-3 D3A, Ac-DEVD-pNA absorbance 405 nm; activation, % at 8.5 µM; 0.11% of 330,000 active;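 active = activation above the mean of all tested compounds plus 3 SD, cut at about 21% in these data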;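 note: 0% = DMSO alone and 100% = DMSO wells spiked with extra 5 µM PC-3 D3A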
Target sequence (P42574 whole entry D9A/D28A/D175A): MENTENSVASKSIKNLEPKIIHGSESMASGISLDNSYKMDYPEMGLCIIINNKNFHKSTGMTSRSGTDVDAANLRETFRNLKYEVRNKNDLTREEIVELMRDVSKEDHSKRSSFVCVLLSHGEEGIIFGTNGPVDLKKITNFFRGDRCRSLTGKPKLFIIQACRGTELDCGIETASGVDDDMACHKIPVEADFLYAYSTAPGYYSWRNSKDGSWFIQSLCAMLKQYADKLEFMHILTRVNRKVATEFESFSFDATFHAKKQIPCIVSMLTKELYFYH
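assay system = Procaspase-3 D3A mutant | signal = absorbance at 405 nm, 0 and 120 min | times = 1 h preincubation plus 2 h reaction at 25 °C | repeats = single replicate | read-out = % activation between DMSO and enzyme-spiked controls | medium = Zinc-free HEPES saline buffer with Triton X-100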
GRK2 inh confirm: human GRK2 inhibition confirmation, cherry pick 1; shares compounds with GRK2 aptamer HTS; bead-bound GRK2, FAM-aptamer displacement, flow cytometry; aptamer displacement, % at 10 µM; 4% of 2,000 active; AID 504451;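 active = aptamer displacement above 40%, near three times the noise of non-fluorescent compounds, on plates passing quality checks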;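 note: negative values mostly reflect intrinsic compound fluorescence rather than true enhancement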
Aptamer quench SP: counter-screen for GRK2 aptamer inhibitors: fluorescent aptamer quenchers | shares compounds with GRK2 aptamer HTS | Carboxyfluorescein RNA aptamer on beads, flow cytometry quenching; hits give low values | fluorescence response (% of DMSO), % at 10 µM | 2,000 tested, under 10 active | AID 504580;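 active = compounds that quench the bead-bound fluorescent RNA probe, cutting fluorescence to under half of the solvent control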;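 note: counterscreen run without GRK2 so only probe quenching by compound is measured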
The depositor's hits bear a star. In the library only some 1.3% were active in any assay of this set; here they are far more common.

How did O=C(c1cccc(S(=O)(=O)NCc2ccc3c(c2)OCO3)c1)N1CCCC1 do in these assays?
procasp7 counter: 4.0; GRK2 aptamer HTS: 3.0; VLA-4 inh: -4.1; proCasp3 act: 1.1

Results for O=C(c1ccco1)N(Cc1cccc(Cl)c1)C1CCS(=O)(=O)C1 (stereo unspecified) ?
Lipid droplet: -1.3; procasp7 counter: -10.3; GRK2 aptamer HTS: 0.0; JMJD2C inh: -4.3; VLA-4 inh: -126.3; proCasp3 act: 3.3

How did Cc1ccccc1Oc1nc2c(C)cccn2c(=O)c1/C=C(\C#N)C(=O)NC1CCS(=O)(=O)C1 (stereo unspecified) do in these assays?
Lipid droplet: -10.8; procasp7 counter: 0.1; GRK2 aptamer HTS: 0.0; JMJD2C inh: -6.2; VLA-4 inh: 9.5; proCasp3 act: 0.1

Results for Cc1cc(=O)n2nc(N3CCCC(C(=O)NCc4ccccc4Cl)C3)sc2n1 (stereo unspecified) ?
Lipid droplet: -19.8; procasp7 counter: 0.0; GRK2 aptamer HTS: 0.0; JMJD2C inh: -3.3; VLA-4 inh: -3.3; proCasp3 act: 7.3; GRK2 inh confirm: -0.6; Aptamer quench SP: 101.5

Results for O=C(Nc1cccnc1)c1c(O)c2cccc3c2n(c1=O)CC3 ?
Lipid droplet: 1.6; procasp7 counter: 4.1; GRK2 aptamer HTS: 65.0*; JMJD2C inh: 11.9; VLA-4 inh: 2.8; proCasp3 act: 0.0; GRK2 inh confirm: -63.2; Aptamer quench SP: 110.6

How did Cc1ccc(S(=O)(=O)NCc2ccccc2)cc1 do in these assays?
Lipid droplet: -3.0; procasp7 counter: -3.2; JMJD2C inh: 0.8; VLA-4 inh: 2.4; proCasp3 act: 4.6

What do the screens show for `CCN(CC)c1ccc(NC(=O)c2nc3nc(C)cc(C(F)F)n3n2)cc1`?
Lipid droplet: 14.9; procasp7 counter: 2.1; GRK2 aptamer HTS: 48.0*; JMJD2C inh: -23.1; VLA-4 inh: 5.3; proCasp3 act: -0.1; GRK2 inh confirm: -0.1; Aptamer quench SP: 93.0

What do the screens show for `CNC(=O)c1c(O)c2cccc3c2n(c1=O)CC3`?
procasp7 counter: 3.2; GRK2 aptamer HTS: 0.0; JMJD2C inh: -21.4; VLA-4 inh: 15.1; proCasp3 act: -1.9

Results for Cc1c(S(=O)(=O)N2CCN(c3cccc(Cl)c3)CC2)c(=O)n(C)c(=O)n1C ?
Lipid droplet: -10.3; procasp7 counter: -2.9; GRK2 aptamer HTS: 9.0; JMJD2C inh: -6.5; VLA-4 inh: 10.4; proCasp3 act: -8.9

Results for Cc1cc(NS(=O)(=O)c2ccc(NC(=O)Cc3ccc([N+](=O)[O-])cc3)cc2)nc(C)n1 ?
procasp7 counter: -1.2; GRK2 aptamer HTS: 0.0; JMJD2C inh: 9.7; VLA-4 inh: -0.3; proCasp3 act: -4.0

What do the screens show for `CCCCN(C)C(=O)c1ccc2c(c1)S(=O)(=O)c1ccccc1C2=O`?
Lipid droplet: -11.5; procasp7 counter: 0.5; GRK2 aptamer HTS: 0.0; JMJD2C inh: 4.5; VLA-4 inh: 13.1; proCasp3 act: -6.8

Results for COc1cccc(/C=C/C(=C2/C(=O)N(c3ccccc3)N=C2C)c2ccccc2)c1OC ?
Lipid droplet: 19.8; procasp7 counter: 1.0; GRK2 aptamer HTS: 8.0; JMJD2C inh: 6.9; VLA-4 inh: 5.6; proCasp3 act: -6.3

How did COc1cccc(CN2CCN(Cc3cccc(Br)c3)CC2)c1OC do in these assays?
Lipid droplet: -7.0; procasp7 counter: -0.3; GRK2 aptamer HTS: 55.0*; JMJD2C inh: 1.0; VLA-4 inh: -4.9; proCasp3 act: 2.9; GRK2 inh confirm: 1.4; Aptamer quench SP: 97.9

What do the screens show for `Cc1ccc(-c2csc3ncn(CC(=O)NCC(c4ccco4)N4CCCC4)c(=O)c23)cc1` (stereo unspecified)?
procasp7 counter: 1.3; GRK2 aptamer HTS: 78.0*; JMJD2C inh: 8.6; VLA-4 inh: 6.8; proCasp3 act: -1.8; GRK2 inh confirm: -4.1; Aptamer quench SP: 91.7

Results for Cc1ccc(OCCNC(=O)c2cc(C3CC3)nc3c2cnn3C(C)C)cc1 ?
procasp7 counter: 3.5; GRK2 aptamer HTS: 0.0; JMJD2C inh: -0.4; VLA-4 inh: -7.3; proCasp3 act: 1.5

How did CC(OC(=O)Cc1c[nH]c2ccccc12)C(=O)c1ccccc1 (stereo unspecified) do in these assays?
procasp7 counter: -3.7; GRK2 aptamer HTS: 2.0; JMJD2C inh: -1.0; VLA-4 inh: 2.0; proCasp3 act: 13.7

How did Cn1c(=O)n(CCc2ccccc2)c2ccccc21 do in these assays?
Lipid droplet: -16.3; procasp7 counter: -5.8; GRK2 aptamer HTS: 51.0*; JMJD2C inh: -0.6; VLA-4 inh: -66.1; proCasp3 act: -5.4; GRK2 inh confirm: -0.6; Aptamer quench SP: 100.3

Results for CC(=O)c1cccc(NC(=O)c2cc(-c3ccc(C)cc3)on2)c1 ?
Lipid droplet: -30.7; procasp7 counter: 3.3; GRK2 aptamer HTS: 2.0; JMJD2C inh: -1.3; VLA-4 inh: -6.9; proCasp3 act: -5.3; GRK2 inh confirm: -1.8; Aptamer quench SP: 97.5

What do the screens show for `CC(=O)Nc1ccc(C(=O)CN2C(=O)NC3(CCCc4ccccc43)C2=O)c(F)c1` (stereo unspecified)?
procasp7 counter: -6.9; GRK2 aptamer HTS: 27.0; JMJD2C inh: -11.4; VLA-4 inh: 9.0; proCasp3 act: 2.0; GRK2 inh confirm: -0.1; Aptamer quench SP: 103.5

What do the screens show for `C=CCn1c(=O)c2ccccc2n2c(=S)[nH]nc12`?
Lipid droplet: 18.2; procasp7 counter: -3.0; GRK2 aptamer HTS: 98.0*; JMJD2C inh: 27.8; VLA-4 inh: 40.3; proCasp3 act: 0.7; GRK2 inh confirm: -3.7; Aptamer quench SP: 98.2

How did CC(=O)NC1C(=O)N(CCN2CCOCC2)c2ccc(Cl)cc21 (stereo unspecified) do in these assays?
Lipid droplet: -1.8; GRK2 aptamer HTS: 98.0*; JMJD2C inh: -2.2; VLA-4 inh: 14.2; GRK2 inh confirm: -1.9; Aptamer quench SP: 99.5

What do the screens show for `O=C1COc2ccc(C(=O)COC(=O)/C=C/c3ccc(Br)o3)cc2N1`?
procasp7 counter: -13.3; GRK2 aptamer HTS: 57.0*; JMJD2C inh: 2.4; VLA-4 inh: -35.6; proCasp3 act: -1.4; GRK2 inh confirm: 1.8; Aptamer quench SP: 93.5
